What was measured:
[1] = tested on: Hepatitis B virus; experiment: Antiviral activity against Hepatitis B virus infected in human HepG2.2.15 cells assessed as inhibition of HBsAg secretion at 75 uM after 6 days by ELISA; type: functional; settings: HepG2 2.2.15, 144 h
Method in brief: (§1)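 HepG2.2.15 cells (MEM, 10% FBS, 380 µg/ml G418) seeded at 1×10^5 cells/ml, held 24 h at 37 °C, then treated with various drug concentrations; medium with drug renewed every 3 d for up to 9 d. Culture medium sampled on days 3, 6 and 9, stored at -20 °C, and assayed for secreted antigen. Lamivudine as positive control; IC50 = 50% inhibition of secretion; means of at least two experiments.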

[2] = tested on: Hepatitis B virus; experiment: Antiviral activity against Hepatitis B virus infected in human HepG2.2.15 cells assessed as inhibition of HBeAg secretion at 75 uM after 3 days by ELISA; type: functional; settings: HepG2 2.2.15, 72 h; method in brief: as §1
[3] = tested on: Hepatitis B virus; experiment: Antiviral activity against Hepatitis B virus infected in human HepG2.2.15 cells assessed as inhibition of HBsAg secretion at 150 uM after 3 days by ELISA; type: functional; settings: HepG2 2.2.15, 72 h; method in brief: as §1
[4] = Selectivity index, ratio of CC50 for human HepG2.2.15 cells to IC50 for Hepatitis B virus infected in human HepG2.2.15 cells assessed as inhibition of HBV DNA replication; type: functional
[5] = tested on: Hepatitis B virus; experiment: Antiviral activity against Hepatitis B virus infected in human HepG2.2.15 cells assessed as inhibition of HBeAg secretion at 300 uM after 6 days by ELISA; type: functional; settings: HepG2 2.2.15, 144 h; method in brief: as §1
[6] = tested on: Hepatitis B virus; experiment: Antiviral activity against Hepatitis B virus infected in human HepG2.2.15 cells assessed as inhibition of HBeAg secretion by ELISA; type: functional, organism-based; settings: HepG2 2.2.15; method in brief: as §1
[7] = tested on: Hepatitis B virus; experiment: Antiviral activity against Hepatitis B virus infected in human HepG2.2.15 cells assessed as inhibition of HBV DNA copies per uL at 75 uM after 3 days by real-time fluorescence quantitative PCR analysis; type: functional; settings: HepG2 2.2.15, 72 h
[8] = tested on: Hepatitis B virus; experiment: Antiviral activity against Hepatitis B virus infected in human HepG2.2.15 cells assessed as inhibition of HBsAg secretion at 37.5 uM after 9 days by ELISA; type: functional; settings: HepG2 2.2.15, 216 h; method in brief: as §1
[9] = tested on: Hepatitis B virus; experiment: Antiviral activity against Hepatitis B virus infected in human HepG2.2.15 cells assessed as inhibition of HBV DNA copies per uL at 37.5 uM after 9 days by real-time fluorescence quantitative PCR analysis; type: functional; settings: HepG2 2.2.15, 216 h
[10] = tested on: Hepatitis B virus; experiment: Antiviral activity against Hepatitis B virus infected in human HepG2.2.15 cells assessed as inhibition of HBeAg secretion at 150 uM after 9 days by ELISA; type: functional; settings: HepG2 2.2.15, 216 h; method in brief: as §1
[11] = tested on: Hepatitis B virus; experiment: Antiviral activity against Hepatitis B virus infected in human HepG2.2.15 cells assessed as inhibition of HBV DNA copies per uL at 300 uM after 9 days by real-time fluorescence quantitative PCR analysis; type: functional; settings: HepG2 2.2.15, 216 h
[12] = tested on: Hepatitis B virus; experiment: Antiviral activity against Hepatitis B virus infected in human HepG2.2.15 cells assessed as inhibition of HBV DNA copies per uL at 300 uM after 6 days by real-time fluorescence quantitative PCR analysis; type: functional; settings: HepG2 2.2.15, 144 h
[13] = tested on: Hepatitis B virus; experiment: Antiviral activity against Hepatitis B virus infected in human HepG2.2.15 cells assessed as inhibition of HBeAg secretion at 75 uM after 6 days by ELISA; type: functional; settings: HepG2 2.2.15, 144 h; method in brief: as §1
[14] = tested on: Hepatitis B virus; experiment: Antiviral activity against Hepatitis B virus infected in human HepG2.2.15 cells assessed as inhibition of HBeAg secretion at 37.5 uM after 6 days by ELISA; type: functional; settings: HepG2 2.2.15, 144 h; method in brief: as §1
[15] = tested on: Hepatitis B virus; experiment: Antiviral activity against Hepatitis B virus infected in human HepG2.2.15 cells assessed as inhibition of HBV DNA copies per uL at 300 uM after 3 days by real-time fluorescence quantitative PCR analysis; type: functional; settings: HepG2 2.2.15, 72 h
[16] = tested on: Hepatitis B virus; experiment: Antiviral activity against Hepatitis B virus infected in human HepG2.2.15 cells assessed as inhibition of HBeAg secretion at 150 uM after 6 days by ELISA; type: functional; settings: HepG2 2.2.15, 144 h; method in brief: as §1
[17] = tested on: Hepatitis B virus; experiment: Antiviral activity against Hepatitis B virus infected in human HepG2.2.15 cells assessed as inhibition of HBsAg secretion at 150 uM after 9 days by ELISA; type: functional; settings: HepG2 2.2.15, 216 h; method in brief: as §1
[18] = tested on: Hepatitis B virus; experiment: Antiviral activity against Hepatitis B virus infected in human HepG2.2.15 cells assessed as inhibition of HBsAg secretion by ELISA; type: functional, organism-based; settings: HepG2 2.2.15; method in brief: as §1
[19] = tested on: Hepatitis B virus; experiment: Antiviral activity against Hepatitis B virus infected in human HepG2.2.15 cells assessed as inhibition of HBeAg secretion at 300 uM after 3 days by ELISA; type: functional; settings: HepG2 2.2.15, 72 h; method in brief: as §1
[20] = tested on: Hepatitis B virus; experiment: Antiviral activity against Hepatitis B virus infected in human HepG2.2.15 cells assessed as inhibition of HBeAg secretion at 150 uM after 3 days by ELISA; type: functional; settings: HepG2 2.2.15, 72 h; method in brief: as §1
[21] = tested on: Hepatitis B virus; experiment: Antiviral activity against Hepatitis B virus infected in human HepG2.2.15 cells assessed as cell survival at 300 uM after 9 days (reference value: 100%); type: functional; settings: HepG2 2.2.15, 216 h
Method in brief: (§2)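 HepG2.2.15 cells (MEM, 10% FBS, 380 µg/ml G418, 37 °C, 5% CO2) seeded at 1×10^5 cells/ml, cultured 24 h, then exposed to various drug concentrations; drug-containing medium renewed every 3 d. OD read at 450 nm after 9 days; percent cell death calculated; CC50 = concentration killing 50% of cells. Means of at least two experiments.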

[22] = tested on: Hepatitis B virus; experiment: Antiviral activity against Hepatitis B virus infected in human HepG2.2.15 cells assessed as inhibition of HBsAg secretion at 75 uM after 9 days by ELISA; type: functional; settings: HepG2 2.2.15, 216 h; method in brief: as §1
[23] = tested on: Hepatitis B virus; experiment: Antiviral activity against Hepatitis B virus infected in human HepG2.2.15 cells assessed as cell survival at 37.5 uM after 9 days (reference value: 100%); type: functional; settings: HepG2 2.2.15, 216 h; method in brief: as §2
[24] = tested on: Hepatitis B virus; experiment: Antiviral activity against Hepatitis B virus infected in human HepG2.2.15 cells assessed as inhibition of HBeAg secretion at 37.5 uM after 9 days by ELISA; type: functional; settings: HepG2 2.2.15, 216 h; method in brief: as §1
[25] = tested on: Hepatitis B virus; experiment: Antiviral activity against Hepatitis B virus infected in human HepG2.2.15 cells assessed as inhibition of HBsAg secretion at 300 uM after 9 days by ELISA; type: functional; settings: HepG2 2.2.15, 216 h; method in brief: as §1
[26] = tested on: Hepatitis B virus; experiment: Antiviral activity against Hepatitis B virus infected in human HepG2.2.15 cells assessed as inhibition of HBsAg secretion at 150 uM after 6 days by ELISA; type: functional; settings: HepG2 2.2.15, 144 h; method in brief: as §1
[27] = tested on: Hepatitis B virus; experiment: Antiviral activity against Hepatitis B virus infected in human HepG2.2.15 cells assessed as inhibition of HBeAg secretion at 75 uM after 9 days by ELISA; type: functional; settings: HepG2 2.2.15, 216 h; method in brief: as §1
[28] = tested on: Hepatitis B virus; experiment: Antiviral activity against Hepatitis B virus infected in human HepG2.2.15 cells assessed as inhibition of HBV DNA replication by real-time fluorescence quantitative PCR analysis; type: functional, organism-based; settings: HepG2 2.2.15
[29] = tested on: Hepatitis B virus; experiment: Antiviral activity against Hepatitis B virus infected in human HepG2.2.15 cells assessed as cell survival at 75 uM after 9 days (reference value: 100%); type: functional; settings: HepG2 2.2.15, 216 h; method in brief: as §2
[30] = tested on: Hepatitis B virus; experiment: Antiviral activity against Hepatitis B virus infected in human HepG2.2.15 cells assessed as inhibition of HBsAg secretion at 300 uM after 6 days by ELISA; type: functional; settings: HepG2 2.2.15, 144 h; method in brief: as §1
[31] = tested on: Hepatitis B virus; experiment: Antiviral activity against Hepatitis B virus infected in human HepG2.2.15 cells assessed as inhibition of HBV DNA copies per uL at 75 uM after 9 days by real-time fluorescence quantitative PCR analysis; type: functional; settings: HepG2 2.2.15, 216 h

Row | SMILES | inhibition at 75 µM [1] | inhibition at 75 µM [2] | inhibition at 150 µM [3] | Ratio CC50/IC50 [4] | inhibition at 300 µM [5] | IC50 [6] | inhibition at 75 µM [7] | inhibition at 37.5 µM [8] | inhibition at 37.5 µM [9] | inhibition at 150 µM [10] | inhibition at 300 µM [11] | inhibition at 300 µM [12] | inhibition at 75 µM [13] | inhibition at 37.5 µM [14] | inhibition at 300 µM [15] | inhibition at 150 µM [16] | inhibition at 150 µM [17] | IC50 [18] | inhibition at 300 µM [19] | inhibition at 150 µM [20] | other results
1 | O=C(/C=C/c1ccc2c(c1)OCO2)O/N=C/c1ccccn1 | 67.3% | 47.5% | 63.8% | 10.8 | 85.1% | 6.2 µM | 36.9% | 70.7% | 58.4% | 95.9% | 85.8% | 68.8% | 74.8% | 66.5% | 62.8% | 77.6% | 86.9% | 14.2 µM | 63.5% | 55.9% | viability at 300 µM [21]: 35.1%; inhibition at 75 µM [22]: 78.4%; viability at 37.5 µM [23]: 79.3%; inhibition at 37.5 µM [24]: 82.5%; inhibition at 300 µM [25]: 93%; inhibition at 150 µM [26]: 80.5%; inhibition at 75 µM [27]: 89.8%; IC50 [28]: 23.4 µM; viability at 75 µM [29]: 72.9%; inhibition at 300 µM [30]: 88.7%; inhibition at 75 µM [31]: 68.7%
2 | COc1cc(/C=C/C(=O)O/N=C/c2ccccn2)cc2c1OCO2 | 43.9% | 27.3% | 41.2% | 6.78 | 75.4% | 72.9 µM | 28.6% | 30.4% | 36.7% | 65.3% | 67.5% | 52.9% | 42.3% | 22.7% | 41.1% | 63.5% | 70% | 62.8 µM | 54.2% | 45.5% | viability at 300 µM [21]: 67.2%; inhibition at 75 µM [22]: 65.8%; viability at 37.5 µM [23]: 101%; inhibition at 37.5 µM [24]: 30%; inhibition at 300 µM [25]: 81.3%; inhibition at 150 µM [26]: 59.6%; inhibition at 75 µM [27]: 57.3%; IC50 [28]: 95 µM; viability at 75 µM [29]: 94.2%; inhibition at 300 µM [30]: 76.6%; inhibition at 75 µM [31]: 47.3%

From ChEMBL document CHEMBL3576819, “Design, synthesis, biological evaluation and molecular docking studies of phenylpropanoid derivatives as potent anti-hepatitis B virus agents” (Eur J Med Chem, 2015)
